Test results as given in ChEMBL document CHEMBL2150952 (J Med Chem, 2011).
One block for each molecule: values may come before it. Active and inactive are the calls of the source. No cut-off for these calls is given here.

Tests used:
[1] = biological target: T1, Acyl-CoA desaturase 1 (Rattus norvegicus, UniProt P07308); test: Inhibition of SCD-1 activity in Sprague-Dawley rat Hepatocytes expressing organic anion transporting polypeptides assessed as reduction in [I-14C] […] desaturation by scintillation counting; format: cell-based, Hepatocyte
T1 sequence (P07308 whole entry): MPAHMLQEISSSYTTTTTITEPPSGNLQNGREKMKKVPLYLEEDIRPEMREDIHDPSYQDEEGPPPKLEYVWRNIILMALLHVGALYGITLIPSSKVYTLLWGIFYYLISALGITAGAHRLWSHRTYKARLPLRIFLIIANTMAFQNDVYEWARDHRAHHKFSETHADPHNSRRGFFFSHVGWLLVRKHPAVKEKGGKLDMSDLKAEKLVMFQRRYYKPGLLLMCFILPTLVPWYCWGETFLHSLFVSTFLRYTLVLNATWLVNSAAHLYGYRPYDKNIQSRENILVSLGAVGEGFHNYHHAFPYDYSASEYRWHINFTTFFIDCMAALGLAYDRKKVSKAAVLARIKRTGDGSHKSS
Summary of the method: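 Rat hepatocytes (4 × 10^6 cells/mL) were preincubated with compound for 15 min at 37 °C/5% CO2. 14C-stearic acid (final 0.5 μCi/mL) was then added for 1 h with shaking. Cells were washed, hydrolyzed in 2N NaOH at 75 °C for 1 h, acidified and extracted. Radiolabeled oleic and stearic acids were quantified by HPLC with flow scintillation detection. Mean of at least n = 3.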

[2] = tested on: Mus musculus; test: Antidiabetic activity in po dosed diet-induced obese C57BL6 mouse assessed as reduction in body weight gain; format: functional, organism-based
Summary of the method: (§1)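 Male C57/Bl6 mice were fed a high fat diet for at least 18 weeks from 6 weeks of age, then given vehicle (1% methocel, bid) for 7 days and randomized by body weight. Oral dosing (qd or bid) ran for 28 days, with n = 8–10/group. Body weight, food intake and skin/eye scores were recorded twice weekly.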

[3] = tested on: Mus musculus; test: Antidiabetic activity in diet-induced obese C57BL6 mouse assessed as reduction in glucose AUC at 1 to 15 mg/kg, po administered 1 hr before oral glucose administration measured 2 hrs thereafter; format: functional; conditions: dose mg/kg 1-15
[4] = tested on: Mus musculus; test: Inhibition of SCD activity in skin of diet-induced obese C57BL6 mouse assessed as reduction in desaturation induces at 5 mg/kg, po QD; format: functional
[5] = tested on: HepG2; test: Ratio IC50 for SCD-1 activity in organic anion transporting polypeptides-deficient human HepG2 cells to IC50 for SCD-1 activity in Sprague-Dawley rat Hepatocytes expressing organic anion transporting polypeptides; format: cell-based
Summary of the method: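 Cellular SCD IC50s measured in human HepG2 cells (lacking active OATPs) and in rat hepatocytes (active OATPs). Hepatocytes preincubated with compound for 15 min at 37 °C, then given 14C-stearic acid (final 0.5 μCi/ml) for 1 h with shaking. Lipids hydrolysed in 2N NaOH at 75 °C, acidified and extracted. Radiolabelled oleic and stearic acid resolved by HPLC with flow scintillation detection. Mean of at least n = 3. HepG2 IC50 divided by hepatocyte IC50.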

[6] = tested on: Mus musculus; test: Antidiabetic activity in diet-induced obese C57BL6 mouse assessed as reduction in body weight gain at 5 mg/kg, po QD; format: functional; parameters: scale not given: the % may be the effect or the level left; summary of the method: as §1
[7] = Volume of distribution in fasted C57BL6 mouse at 2 mg/kg, iv and 10 mg/kg, po by LC-MS-MS analysis; format: ADME, organism-based; conditions: in vivo
Summary of the method: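 Fasted male C57BL6 mice given 2 mg/kg IV and 10 mg/kg PO. Plasma drug levels measured by LC-MS/MS, mean of n = 3 animals, and PK parameters derived from these.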

[8] = tested on: Mus musculus; test: Antidiabetic activity in diet-induced obese C57BL6 mouse assessed as reduction in body weight gain at 1 mg/kg, po QD; format: functional; parameters: scale not given: the % may be the effect or the level left; summary of the method: as §1
[9] = tested on: Mus musculus; test: Toxicity in diet-induced obese C57BL6 mouse assessed as reduction in food intake at 1 to 5 mg/kg, po QD; format: organism-based; parameters: dose 1-5 mg/kg, route oral; conditions: in vivo
Summary of the method: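 Obese male C57/Bl6 mice after at least 18 weeks of high fat diet and a 7-day vehicle run-in, randomized by body weight. Dosed orally at 1 or 5 mg/kg qd for 28 days (n = 8–10/group). Food consumption monitored twice weekly.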

[10] = Drug level in harderian gland of diet-induced obese C57BL6 mouse at 5 mg/kg, po QD; format: ADME, organism-based; parameters: dose 5 mg/kg, route oral; conditions: in vivo, read-out: Drug uptake
Summary of the method: (§2)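 eDIO mice were dosed orally for 4 weeks, either 20 mg/kg bid or 5 mg/kg qd. Liver, Harderian gland and skin were taken at trough at study termination, and compound concentration was measured by LC-MS.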

[11] = tested on: Liver; test: Ratio drug uptake in liver to harderian gland of C57BL6 mouse at 10 mg/kg, po measured 6 hrs post dose; format: ADME, organism-based; parameters: dose 10 mg/kg, route oral; conditions: in vivo
Summary of the method: (§3)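 Single oral dose of 10 mg/kg in 0.5% methylcellulose to fed C57BL6 mice (n = 2). Animals sacrificed 6 h post dose. Plasma, liver, skin and Harderian gland collected. Tissues homogenized in MeCN/water with internal standard and drug quantified by LC-MS against a standard curve made in blank plasma. Concentration ratio calculated.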

[12] = tested on: Mus musculus; test: Antidiabetic activity in diet-induced obese C57BL6 mouse assessed as reduction in glucose AUC at 1 to 10 mg/kg, po administered 1 hr before oral glucose administration measured 2 hrs thereafter; format: functional; conditions: dose mg/kg 1-10
[13] = AUC in plasma of fasted C57BL6 mouse at 2 mg/kg, iv and 10 mg/kg, po by LC-MS-MS analysis; format: ADME, organism-based
Summary of the method: (§4)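 Fasted male C57BL6 mice received 2 mg/kg IV and 10 mg/kg PO. For the reference compound, IV was given as a solution in 60% PEG-200 and PO as a suspension in 1% methocel. Plasma levels were measured by LC-MS/MS. Values are the mean of n = 3 animals.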

[14] = Ratio drug uptake in liver to plasma of C57BL6 mouse at 10 mg/kg, po measured 6 hrs post dose; format: ADME, organism-based; parameters: dose 10 mg/kg, route oral; conditions: liver and plasma; summary of the method: as §3
[15] = Cmax in plasma of fasted C57BL6 mouse at 2 mg/kg, iv and 10 mg/kg, po by LC-MS-MS analysis; format: ADME, organism-based; summary of the method: as §4
[16] = tested on: Mus musculus; test: Inhibition of SCD activity in liver of diet-induced obese C57BL6 mouse assessed as reduction in desaturation induces at 30 mg/kg, po BID; format: functional, organism-based; parameters: dose 30 mg/kg
[17] = biological target: T1, Acyl-CoA desaturase 1; test: Inhibition of SCD-1 activity in Sprague-Dawley rat microsome assessed as reduction in [I-14C] stearoyl CoA desaturation by scintillation counting; format: microsomes
[18] = tested on: Liver; test: Drug level in liver of diet-induced obese C57BL6 mouse at 5 mg/kg, po QD; format: ADME, organism-based; parameters: dose 5 mg/kg, route oral; conditions: in vivo, read-out: Drug uptake; summary of the method: as §2
[19] = tested on: Mus musculus; test: Toxicity in diet-induced obese C57BL6 mouse assessed as adverse effect in eye at 1 to 5 mg/kg, po QD; format: organism-based; parameters: dose 1-5 mg/kg, route oral; conditions: in vivo
[20] = Clearance in fasted C57BL6 mouse at 2 mg/kg, iv and 10 mg/kg, po by LC-MS-MS analysis; format: ADME, organism-based; conditions: in vivo; summary of the method: as §4
[21] = tested on: Mus musculus; test: Inhibition of SCD activity in liver of diet-induced obese C57BL6 mouse assessed as reduction in desaturation induces at 5 mg/kg, po QD; format: functional
[22] = tested on: Zone of skin; test: Drug level in skin of diet-induced obese C57BL6 mouse at 5 mg/kg, po QD; format: ADME, organism-based; parameters: dose 5 mg/kg, route oral; conditions: in vivo, read-out: Drug uptake; summary of the method: as §2
[23] = tested on: Mus musculus; test: Antidiabetic activity in po dosed diet-induced obese fasted C57BL6 mouse assessed as increase in glucose clearance administered 1 hr before glucose challenge measured 12 hrs thereafter by OGTT; format: functional; conditions: in the assay text read “2 hrs” for “12 hrs”
Summary of the method: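 Male C57/Bl6 mice were kept on a high fat diet for at least 14 weeks from 6 weeks of age, then fasted 16 h. Compound was given orally 1 h before a 2 g/kg oral glucose load.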

[24] = tested on: Mus musculus; test: Toxicity in diet-induced obese C57BL6 mouse assessed as adverse effect in skin at 1 to 5 mg/kg, po QD; format: organism-based; parameters: dose 1-5 mg/kg, route oral; conditions: in vivo
[25] = tested on: Mus musculus; test: Antidiabetic activity in diet-induced obese C57BL6 mouse assessed as reduction in glucose AUC at 1 to 3 mg/kg, po administered 1 hr before oral glucose administration measured 2 hrs thereafter; format: functional; conditions: dose mg/kg 1-3
[26] = biological target: T2, Stearoyl-CoA desaturase (Homo sapiens, UniProt O00767); test: Inhibition of SCD-1 activity in organic anion transporting polypeptides-deficient human HepG2 cells assessed as reduction in [I-14C] stearoyl CoA desaturation by scintillation counting; format: cell-based
T2 sequence (O00767 whole entry): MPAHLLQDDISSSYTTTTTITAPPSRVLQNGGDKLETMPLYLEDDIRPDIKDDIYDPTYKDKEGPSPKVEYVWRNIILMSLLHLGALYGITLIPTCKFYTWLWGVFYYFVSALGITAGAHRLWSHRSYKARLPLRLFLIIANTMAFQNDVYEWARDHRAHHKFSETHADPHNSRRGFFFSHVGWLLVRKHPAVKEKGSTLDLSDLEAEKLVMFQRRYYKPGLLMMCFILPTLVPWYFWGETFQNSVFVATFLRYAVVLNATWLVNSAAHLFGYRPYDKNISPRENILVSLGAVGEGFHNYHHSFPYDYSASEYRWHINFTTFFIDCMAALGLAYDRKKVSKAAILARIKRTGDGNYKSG

[27] = tested on: Mus musculus; test: Inhibition of SCD activity in harderian gland of diet-induced obese C57BL6 mouse assessed as reduction in desaturation induces at 5 mg/kg, po QD; format: functional

IC50 [1]: 157 nM
Vd [7]: 7 L/kg
concentration [10]: 5 µM
Ratio [11]: 1.5
AUC [13]: 19 µM·h
Kp at 6 h [14]: 14
Cmax [15]: 1.3 µM
IC50 [17]: 2 nM
concentration [18]: 10 µM
clearance [20]: 15 mL/min/kg
concentration [22]: 4 µM
IC50 [26]: 21 nM
SMILES: Cc1nnc(-c2ccc(N3CCC(Oc4ccccc4C(F)(F)F)CC3)nn2)s1
Activity [2]: Dose-dependent effect
inhibition (INH) [3]: 75%
inhibition in vivo at 5 mg/kg [4]: 25%
Ratio IC50 [5]: 0.14
Activity [6]: 20%
Activity [8]: 10%
Activity [9]: Non-toxic
inhibition (INH) [12]: 62%
inhibition [16]: Active
Activity [19]: Toxic
inhibition in vivo at 5 mg/kg [21]: 56%
Activity [23]: Dose-dependent effect
ED50 [23]: 3 mg/kg
Activity [24]: Toxic
inhibition (INH) [25]: 55%
inhibition in vivo at 5 mg/kg [27]: 92%

IC50 [1]: 3470 nM
Ratio [11]: 330
Kp at 6 h [14]: 15
IC50 [17]: 276 nM
IC50 [26]: > 50000 nM
SMILES: FC(F)(F)c1ccccc1OC1CCN(c2nnc(-c3nn[nH]n3)s2)CC1
Ratio IC50 [5]: > 14

IC50 [1]: 3070 nM
Ratio [11]: 26
IC50 [17]: 34 nM
IC50 [26]: 12600 nM
SMILES: Fc1ccc(Br)c(OC2CCN(c3nnc(-c4nn[nH]n4)s3)CC2)c1
Ratio IC50 [5]: 4
